Experimental data as given in ChEMBL document CHEMBL3352437, “Novel 3,5-bis(arylidene)-4-oxo-1-piperidinyl dimers: structure-activity relationships and potent antileukemic and antilymphoma cytotoxicity” (Eur J Med Chem, 2014).

Columns and labels:
[1] = test system: HL-60(TB); assay: Antileukemic activity against human HL-60(TB) cells assessed as inhibition of tumor growth after 24 hrs; assay type: functional, cell-based; conditions: HL-60, 24 h
[2] = test system: HeLa; assay: Antiproliferative activity against human HeLa cells after 72 hrs by coulter counting analysis; assay type: functional, cell-based
Outline: (§1)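 Cells exposed to a range of concentrations in RPMI 1640 at 37°C for 72 h. Surviving cells counted by Coulter counter. IC50 taken from concentration-response curves, mean ± SD of at least three independent experiments.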

[3] = test system: MCF7; assay: Cytotoxicity against human MCF7 cells assessed as dead cells at 1 uM after 24 hrs; assay type: functional
Outline: (§2)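 Dienones added as DMSO solutions to cells in RPMI medium and incubated 24 h at 37°C. Cytotoxicity was scored as cell-membrane disruption by propidium iodide staining and expressed as percentage of dead cells, averaged over three independent experiments.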

[4] = Cytotoxicity against human HCT15 cells assessed as inhibition of tumor growth after 24 hrs; assay type: functional, cell-based; conditions: HCT-15, 24 h
[5] = test system: K562; assay: Antileukemic activity against human K562 cells assessed as inhibition of tumor growth after 24 hrs; assay type: functional, cell-based; conditions: K562, 24 h
[6] = test system: Jurkat; assay: Cytotoxicity against human Jurkat cells assessed as dead cells at 1 uM after 24 hrs; assay type: functional; outline: as §2
[7] = test system: HS27; assay: Cytotoxicity against human HS27 cells assessed as dead cells at 1 uM after 24 hrs; assay type: cell-based; conditions: hs27, 24 h
Outline: (§3)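 Compounds added from DMSO solutions to cells in medium (RPMI; DMEM for Hs-27 fibroblasts) and incubated 24 h at 37°C. Membrane disruption scored by propidium iodide uptake. Result is percentage of dead cells, average of three independent experiments.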

[8] = test system: SR; assay: Antileukemic activity against human SR cells assessed as inhibition of tumor growth after 24 hrs; assay type: functional, cell-based
[9] = test system: Ramos; assay: Cytotoxicity against human Ramos cells assessed as dead cells at 1 uM after 24 hrs; assay type: functional; outline: as §2
[10] = test system: Raji; assay: Cytotoxicity against human Raji cells assessed as dead cells at 1 uM after 24 hrs; assay type: functional; outline: as §2
[11] = test system: LAPC4; assay: Cytotoxicity against human LAPC4 cells assessed as dead cells at 1 uM after 24 hrs; assay type: functional; outline: as §2
[12] = Antiproliferative activity against human Molt4/C8 cells after 72 hrs by coulter counting analysis; assay type: functional, cell-based; conditions: MOLT-4, 72 h; outline: as §1
[13] = test system: HCC70; assay: Cytotoxicity against human HCC70 cells assessed as dead cells at 1 uM after 24 hrs; assay type: functional; outline: as §2
[14] = test system: COLO 205; assay: Cytotoxicity against human COLO205 cells assessed as inhibition of tumor growth after 24 hrs; assay type: functional, cell-based; conditions: COLO 205, 24 h
[15] = test system: SW-620; assay: Cytotoxicity against human SW620 cells assessed as inhibition of tumor growth after 24 hrs; assay type: functional, cell-based; conditions: SW-620, 24 h
[16] = Cytotoxicity against human HuT-102 cells assessed as dead cells at 1 uM after 24 hrs; assay type: functional; outline: as §2
[17] = Cytotoxicity against human MDA231 cells assessed as dead cells at 1 uM after 24 hrs; assay type: functional, MDA-MB-231; outline: as §2
[18] = Cytotoxicity against human NCI60 cells assessed as inhibition of tumor growth after 24 hrs; assay type: functional, cell-based; conditions: NCI60, 24 h
[19] = Cytotoxicity against human MCF10A cells assessed as dead cells at 1 uM after 24 hrs; assay type: cell-based; conditions: mcf-10a; outline: as §3
[20] = Cytotoxicity against human NALM6 cells assessed as dead cells at 1 uM after 24 hrs; assay type: functional, NALM-6; outline: as §2
[21] = test system: DU-145; assay: Cytotoxicity against human DU145 cells assessed as dead cells at 1 uM after 24 hrs; assay type: functional; outline: as §2
[22] = test system: L1210; assay: Antiproliferative activity against mouse L1210 cells after 72 hrs by coulter counting analysis; assay type: functional, cell-based; conditions: L1210, 72 h
[23] = test system: HCC 2998; assay: Cytotoxicity against human HCC2998 cells assessed as inhibition of tumor growth after 24 hrs; assay type: functional, cell-based; conditions: HCC 2998, 24 h
[24] = test system: YT; assay: Cytotoxicity against human YT cells assessed as dead cells at 1 uM after 24 hrs; assay type: functional; outline: as §2
[25] = Cytotoxicity against human SupT1 cells assessed as dead cells at 1 uM after 24 hrs; assay type: functional, SUP-T1; outline: as §2
[26] = Antileukemic activity against human RPMI8226 cells assessed as inhibition of tumor growth after 24 hrs; assay type: functional, cell-based; conditions: rpmi-8226
[27] = Cytotoxicity against human MOLT3 cells assessed as dead cells at 1 uM after 24 hrs; assay type: functional, MOLT-3; outline: as §2
[28] = test system: BJAB; assay: Cytotoxicity against human BJAB cells assessed as dead cells at 1 uM after 24 hrs; assay type: functional; outline: as §2
[29] = Cytotoxicity against human 22Rvl cells assessed as dead cells at 1 uM after 24 hrs; assay type: functional; outline: as §2
[30] = test system: EL4; assay: Cytotoxicity against mouse EL4 cells assessed as dead cells at 1 uM after 24 hrs; assay type: functional; outline: as §2
[31] = test system: KM12; assay: Cytotoxicity against human KM12 cells assessed as inhibition of tumor growth after 24 hrs; assay type: functional, cell-based; conditions: KM12, 24 h
[32] = test system: CCRF-CEM; assay: Cytotoxicity against human CEM cells assessed as dead cells at 1 uM after 24 hrs; assay type: functional; outline: as §2
[33] = test system: CCRF-CEM; assay: Antiproliferative activity against human CEM cells after 72 hrs by coulter counting analysis; assay type: functional, cell-based; outline: as §1

Row | SMILES | IC50 [2] [nM] | Activity [3] [%] | Activity [6] [%] | Activity [7] [%] | Activity [9] [%] | Activity [10] [%] | Activity [11] [%] | IC50 [12] [nM] | Activity [13] [%] | Activity [16] [%] | Activity [17] [%] | Activity [19] [%] | Activity [20] [%] | Activity [21] [%] | IC50 [22] [nM] | Activity [24] [%] | Activity [25] [%] | Activity [27] [%] | Activity [28] [%] | Activity [29] [%] | further results
1 | O=C1/C(=C/c2ccc(F)cc2)CN(C(=O)C(=O)N2C/C(=C\c3ccc(F)cc3)C(=O)/C(=C/c3ccc(F)cc3)C2)C/C1=C\c1ccc(F)cc1 | 388 | 16.2 | 87.8 | 0.6 | 53.3 | 33.5 | 11.3 | 83 | 6.6 | 64.4 | 5.5 | 7.7 | 61.6 | 15.2 | 422 | 17.1 | 35.6 | 3.1 | 61.8 | 30.1 | IC50 [1]: 1120 nM; IC50 [4]: 160 nM; IC50 [5]: 280 nM; IC50 [8]: 160 nM; IC50 [14]: 630 nM; IC50 [15]: 320 nM; IC50 [18]: 580 nM; IC50 [23]: 620 nM; IC50 [26]: 120 nM; Activity [30]: 34.7%; IC50 [31]: 300 nM; Activity [32]: 85.3%; IC50 [33]: 221 nM
2 | Cc1ccc(/C=C2/CN(C(=O)CC(=O)N3C/C(=C\c4ccc(C)cc4)C(=O)/C(=C/c4ccc(C)cc4)C3)C/C(=C\c3ccc(C)cc3)C2=O)cc1 | 2880 | 19.1 | 85.5 | 26.5 | 83 | 46.5 | 7 | 1890 | 10.1 | 50.9 | 8.6 | 15.4 | 67.6 | 21.9 | 5380 | 29.1 | 23.6 | 21.3 | 60.2 | 6.3 | IC50 [1]: 230 nM; IC50 [4]: 80 nM; IC50 [5]: 100 nM; IC50 [8]: 50 nM; IC50 [14]: 170 nM; IC50 [15]: 150 nM; IC50 [18]: 190 nM; IC50 [23]: 300 nM; IC50 [26]: 30 nM; Activity [30]: 66.9%; IC50 [31]: 170 nM; Activity [32]: 85.7%; IC50 [33]: 3440 nM
3 | O=C1/C(=C/c2ccc(Cl)cc2)CN(C(=O)C(=O)N2C/C(=C\c3ccc(Cl)cc3)C(=O)/C(=C/c3ccc(Cl)cc3)C2)C/C1=C\c1ccc(Cl)cc1 | 649 | 17.8 | 78.5 | 0 | 82.9 | 35.7 | 27 | 294 | 8.4 | 31.4 | 10 | 2.2 | 59 | 33.1 | 547 | 21.5 | 18.1 | 0.4 | 43.1 | 13.6 | IC50 [1]: 190 nM; IC50 [4]: 140 nM; IC50 [5]: 130 nM; IC50 [8]: 20 nM; IC50 [14]: 160 nM; IC50 [15]: 180 nM; IC50 [18]: 220 nM; IC50 [23]: 310 nM; IC50 [26]: 50 nM; Activity [30]: 52.5%; IC50 [31]: 210 nM; Activity [32]: 59.9%; IC50 [33]: 793 nM
4 | O=C1/C(=C\c2ccc(Cl)cc2)CN(C(=O)CC(=O)N2C/C(=C\c3ccc(Cl)cc3)C(=O)/C(=C/c3ccc(Cl)cc3)C2)C/C1=C\c1ccc(Cl)cc1 | 822 | 19.5 | 85.3 | 5.7 | 86.3 | 32.7 | 1 | 1050 | 7.8 | 20.4 | 32.7 | 3.1 | 68.6 | 40.3 | 847 | 16.8 | 21.1 | 20.6 | 49.9 | 1.7 | IC50 [1]: 110 nM; IC50 [4]: 60 nM; IC50 [5]: 30 nM; IC50 [8]: 10 nM; IC50 [14]: 80 nM; IC50 [15]: 30 nM; IC50 [18]: 90 nM; IC50 [23]: 130 nM; IC50 [26]: 20 nM; Activity [30]: 55.4%; IC50 [31]: 160 nM; Activity [32]: 83%; IC50 [33]: 1060 nM
5 | COc1ccc(/C=C2\CN(C(=O)C(=O)N3C/C(=C\c4ccc(OC)cc4)C(=O)/C(=C/c4ccc(OC)cc4)C3)C/C(=C\c3ccc(OC)cc3)C2=O)cc1 | 59900 | 16.2 | 72 | 0.6 | 53.7 | 69.1 | 1.9 | 33100 | 14.7 | 6.7 | 0.6 | 9.9 | 62.6 | 11.4 | 202000 | 5.8 | 15.2 | 49.6 | 45.8 | 0 | Activity [30]: 71.7%; Activity [32]: 71.9%; IC50 [33]: 95100 nM
